Measurements pooled from the literature.
Protocols differ between the studies behind these lines.
CDK2 with cyclin E: Cyclin-dependent kinase 2, with cyclin E (CDK2, Homo sapiens, UniProt P24941)
CDK2: Cyclin-dependent kinase 2 (CDK2, Homo sapiens, UniProt P24941)
CDK2 with cyclin A: Cyclin-dependent kinase 2, with cyclin A (CDK2, Homo sapiens, UniProt P24941)

SMILES | target | observed | action | technique | tested at | quantity | value
Cc1sc(C(=O)NC2COC2)cc1-n1cc(NC(=O)Nc2c(F)cccc2Cl)cn1 | CDK2 with cyclin E | enzyme activity | inhibitor | – | 10 µM | remaining activity | 106%
O=C1Cc2c([nH]c3ccc(Br)cc23)-c2ccccc2N1 | CDK2 with cyclin E | cell-free assay | – | – | 0.5 µM | remaining signal | 51.9%
O=C(Nc1cccnn1)N1CC(C/C=C/c2cncc(Oc3ccc(C(F)(F)F)cn3)n2)C1 | CDK2 | cell-free assay | – | competition with immobilised ligand | 1 µM | remaining binding | 100%
O=C1Nc2ccc(Cl)cc2C1=Cc1cc(Cl)c(O)c(Cl)c1 | CDK2 with cyclin E | cell-free assay | – | – | 0.5 µM | remaining signal | 90%
Cc1cc(NC(=O)c2cccc3cc(-c4cccc5[nH]nc(N)c45)ccc23)ccc1F | CDK2 with cyclin E | enzyme activity | inhibitor | – | 0.1 µM | activity vs control | 103%
O=C(Nc1cnn(-c2csc(C(=O)NC3COC3)c2)c1)Nc1ccccc1Cl | CDK2 with cyclin A | enzyme activity | inhibitor | – | 5 µM | remaining activity | 93.6%
Cn1c2c(c3ccc(Cl)c(Cl)c31)C(C#N)C1(CCNCC1)NC2=O (racemic) | CDK2 | thermal stability | – | DSF | 10 µM | ΔTm | 0.1 °C
O=C1Cc2c([nH]c3ccc([N+](=O)[O-])cc23)-c2ccccc2N1 | CDK2 with cyclin A | cell-free assay | – | – | 0.5 µM | remaining signal | 8.37%
Cc1ccc(C(=O)NCc2ccsc2)cc1C#Cc1cn(C(C)C)c2ncnc(N)c12 | CDK2 with cyclin E | enzyme activity | inhibitor | – | 1 µM | activity vs control | 108%
O=C(N[C@H]1CCCCC/C=C\C2C[C@@]2(C(=O)O)NC(=O)[C@@H]2C[C@@H](Oc3ccncc3)CN2C1=O)OC1CCCC1 (some centres unmarked) | CDK2 | binding | – | competition with immobilised ligand | 1 µM | remaining binding | 87%
CS(=O)(=O)CCNCc1ccc(-c2ccc3ncnc(Nc4ccc(OCc5cccc(F)c5)c(Cl)c4)c3c2)o1 | CDK2 with cyclin A | cell-free assay | – | – | 0.5 µM | remaining signal | 94.5%
FC(F)(F)Oc1cccc(-c2cnc3ccc(-c4ccncc4)nn23)c1 | CDK2 with cyclin A | enzyme activity | inhibitor | radiometric | 5 µM | activity vs control | 10%
O=C1NC(=O)c2cc(Nc3ccc(F)cc3)c(Nc3ccc(F)cc3)cc21 | CDK2 with cyclin A | cell-free assay | – | – | 0.5 µM | remaining signal | 95.3%
CSc1cccnc1N1CCN(Cc2nc3ccccc3[nH]2)CC1 | CDK2 | cell-free assay | – | competition with immobilised ligand | 1 µM | remaining binding | 95%
N#CC1c2c([nH]c3c(Cl)c(Cl)ccc23)C(=O)NC12CCCCC2 (racemic) | CDK2 | thermal stability | – | DSF | 10 µM | ΔTm | -0.6 °C
CC(C)c1ccc(NC(=O)c2cccs2)c(-c2nc3ccccc3[nH]c2=O)c1 | CDK2 with cyclin A | enzyme activity | inhibitor | – | 1 µM | activity vs control | 96%

SMILES | target | observed | action | technique | tested at | quantity | value
C[C@H](NC(=O)c1cnc2n1[C@](C)(Cc1ccc(C#N)cc1)C(=O)N2c1cc(Cl)c(F)c(Cl)c1)C(=O)NC1(c2ccccn2)CC1 | CDK2 | cell-free assay | – | competition with immobilised ligand | 1 µM | remaining binding | 100%
Cn1c2c(Cl)c(Cl)ccc2c2cn[nH]c(=O)c21 | CDK2 | thermal stability | – | DSF | 10 µM | ΔTm | 0.6 °C
CCC(=O)N[C@@H]1CC[C@H](C(=O)N(C)c2ccc(-c3nc4ccccc4o3)cc2)C1 | CDK2 | cell-free assay | – | competition with immobilised ligand | 1 µM | remaining binding | 100%
N#Cc1c(NC(=O)c2cccc3ccccc23)sc2c1CCCC2 | CDK2 with cyclin A | cell-free assay | – | – | 0.5 µM | remaining signal | 100%
Cn1c2c(c3ccccc31)C(C#N)C(C)(C)NC2=O (centres unmarked) | CDK2 | thermal stability | – | DSF | 10 µM | ΔTm | -0.1 °C
O=C(Nc1cnn(-c2csc(C(=O)NC3COC3)c2)c1)Nc1c(F)cccc1Cl | Cyclin-dependent kinase 2, with cyclin E2 (CDK2, Homo sapiens, UniProt P24941) | enzyme activity | inhibitor | – | 5 µM | remaining activity | 98.9%
CC(C)[C@H](CO)Nc1nc(Nc2cccc(Cl)c2)c2ncn(C(C)C)c2n1 | CDK2 with cyclin A | cell-free assay | – | – | 0.5 µM | remaining signal | 6.91%
CN(c1ccnc(CNc2nc(Nc3ccc4c(c3)CC(=O)N4)ncc2C(F)(F)F)n1)S(C)(=O)=O | CDK2 | cell-free assay | – | competition with immobilised ligand | 1 µM | remaining binding | 89%
CCC1(CC)NC(=O)c2c(c3ccc(Cl)c(Cl)c3n2C)C1C#N (centres unmarked) | CDK2 | thermal stability | – | DSF | 10 µM | ΔTm | -0.4 °C
Cc1cc(-n2nc(Cc3cc(F)cc(C(F)(F)F)c3)nc2C)ccc1C(N)=O | CDK2 | cell-free assay | – | competition with immobilised ligand | 1 µM | remaining binding | 100%
CN1CCC2(CC1)NC(=O)c1c(c3ccc(Cl)c(Cl)c3n1C)C2C#N (racemic) | CDK2 | thermal stability | – | DSF | 10 µM | ΔTm | 0.1 °C
Cc1ccc(NC(=O)c2ccc(C)c(C(F)(F)F)c2)cc1C#Cc1nn(C2CCC(O)CC2)c2ncnc(N)c12 (centres unmarked) | CDK2 with cyclin E | cell-free assay | – | – | 10 µM | remaining signal | 102%
COc1cc(/C=C/C(=O)CC(=O)/C=C/c2ccc(O)c(OC)c2)ccc1O | CDK2 with cyclin A | enzyme activity | inhibitor | – | 1 µM | activity vs control | 107%
CN(C(=O)c1ccccc1)c1cc(N(C)c2ccc3c(c2)CCc2ccc(C(=O)NCCN4CCOCC4)cc2C3=O)ccc1F | CDK2 | cell-free assay | – | competition with immobilised ligand | 1 µM | remaining binding | 96%
Cn1c2c(Cl)c(Cl)ccc2c2cc[nH]c(=O)c21 | CDK2 | thermal stability | – | DSF | 10 µM | ΔTm | 0.6 °C
COc1cc2c(cc1OC)-c1[nH]nc(Nc3cccc(F)c3)c1C2 | CDK2 with cyclin E | cell-free assay | – | – | 0.5 µM | remaining signal | 88.6%
